Bioassay records: PubChem, several laboratories
MT1-MMP act inh: inhibitors of human MT1-MMP activation; AID 651647; GFP/RFP ratio change, % at 20 µM; actives 0.061% (n = 360,000); HT1080 RFP-PRO-GFP cells, GFP/RFP ratio fluorescence, overnight; percent of plate control window, DMSO zero; P50281;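 active = GFP/RFP ratio change of at least 30% with cell ATP level not reduced by more than half and red fluorescence within 50% of control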
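Assay system – RFP-PRO-GFP reporter HT1080 cells · Compound dosing – single dose of 20 µM compound, 1% DMSO final · Incubation – overnight compound exposure at 37 °C · Measure – GFP/RFP fluorescence ratio · Benchmarks – DMSO wells and RFP-L50D-GFP cells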
MIN6 prolif-1: induces beta-cell replication in MIN6 cells. MIN6 cells proliferation, ATPlite luminescence, 48 h; cells starved in 0.2% serum; 100% = growth in 10% serum. proliferation, % at 10 µM. actives 0.29% (n = 330,000). AID 2380;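 active = compounds whose signal lies at least 3.5 SD above the mean of all wells on their plate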;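 also: 0% = DMSO-treated cells in low-serum medium and 100% = 10% serum control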
DAGLB inh: blocks human DAGLB lipase activity | inhibition, % at 5.17 µM | actives 0.059% (n = 340,000) | HEK293T DAGLB membrane lysate, EnzChek fluorogenic substrate | Q8NCG7; in the data active = inhibition above about 34%;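 also: 0% = enzyme with vehicle and 100% = wells lacking enzyme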
Target sequence (Q8NCG7 whole entry, looked up): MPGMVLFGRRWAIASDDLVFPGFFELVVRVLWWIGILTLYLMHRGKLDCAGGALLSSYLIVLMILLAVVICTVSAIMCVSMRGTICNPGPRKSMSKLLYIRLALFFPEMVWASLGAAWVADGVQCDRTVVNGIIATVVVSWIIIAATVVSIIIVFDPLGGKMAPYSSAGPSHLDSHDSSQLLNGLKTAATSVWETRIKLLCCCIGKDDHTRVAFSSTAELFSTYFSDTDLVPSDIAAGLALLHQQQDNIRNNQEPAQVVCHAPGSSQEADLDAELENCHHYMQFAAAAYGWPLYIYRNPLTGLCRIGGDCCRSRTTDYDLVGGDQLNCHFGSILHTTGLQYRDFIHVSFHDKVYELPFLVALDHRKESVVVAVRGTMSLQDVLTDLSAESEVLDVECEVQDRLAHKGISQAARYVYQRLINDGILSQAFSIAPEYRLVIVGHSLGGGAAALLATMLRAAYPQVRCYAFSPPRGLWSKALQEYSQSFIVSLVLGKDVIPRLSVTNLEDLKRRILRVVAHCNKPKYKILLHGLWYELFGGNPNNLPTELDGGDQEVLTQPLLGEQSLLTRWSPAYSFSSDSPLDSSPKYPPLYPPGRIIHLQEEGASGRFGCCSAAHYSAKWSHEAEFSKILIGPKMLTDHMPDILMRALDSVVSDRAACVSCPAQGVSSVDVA
SKN-1 inh: inhibitors of C. elegans SKN-1. C. elegans VP596 Pgst-4::GFP/RFP ratio, acrylamide-induced, 24 h. inhibition, % at 21.8 µM. actives 0.49% (n = 360,000). AID 624304;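 active = interference check ratio from 0.5 to 1.5 plus GFP to RFP signal ratio inhibition reaching or exceeding a fixed threshold, cut at about 30% in these data, passing the limit was not always enough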
bovine MsrA act: activators of bovine methionine sulfoxide reductase A | AID 602163 | purified bovine MsrA, absorbance read-out | activation, % at 10.6 µM | actives 0.3% (n = 360,000); in the data active = activation above about 7.5%;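 also: 0% = vehicle and 100% = reference activator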
MsrA inhibitor: inhibitors of bovine MsrA. purified bovine MsrA, absorbance read-out. inhibition, % at 15.5 µM. actives 0.75% (n = 360,000). AID 651718; in the data active = inhibition above about 4.5%;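 also: 0% = vehicle wells with enzyme and 100% = reference inhibitor wells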
MIN6 prolif-2: MIN6 beta-cell replication induction, confirmed | MIN6 beta-cell proliferation, ATPlite luminescence, 48 h; cells kept in 0.2% serum; scaled between 0.2% and 10% serum | proliferation increase, % at 50 µM | 920 tested, under 10 active | shares compounds with MIN6 prolif-1;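 active = proliferation increase above 40% at any of the four tested concentrations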
The depositor's hits bear a star; x = not tested or not shown. Compounds with a hit are over-represented: about 1.8% of the library has one in this group of screens.

SMILES	MT1-MMP act inh	MIN6 prolif-1	DAGLB inh	SKN-1 inh	bovine MsrA act	MsrA inhibitor	MIN6 prolif-2
O=C(N/N=C/c1ccc([N+](=O)[O-])cc1)c1cc(-c2ccc3c(c2)OCO3)n[nH]1	4	-2	-9	-8	-11	-2	x
N#CC(c1ccccn1)c1ncc(C(F)(F)F)cc1Cl (stereo not drawn)	2	8.3*	-2	-5	-12	3	6
N#Cc1ccc(-c2nc3c4ccccc4ccn3c2CC2CCCCC2)cc1	-5	x	x	24	-3	0	x
COc1ccc(S(=O)(=O)N2CCC3(CC2)OCCN3S(=O)(=O)c2cccs2)cc1	-5	13*	-3	21	-1	-2	-2
Cc1cccc(/C=N/n2c(C3CCCCC3)n[nH]c2=S)c1	1	6.7*	-10	-8	1	x	-6
CC1CCC(NC(=O)c2cc(C3CC3)nn2-c2ccccc2)CC1 (stereo not drawn)	-5	-7	-8	17	-2	0	x
Cc1ccccc1NC(=O)CSc1nnc(C)c2ccccc12	-1	5.8*	-1	-9	-1	0	4
O=C(Nc1ccc(C(=O)O)cc1)/C(=C\c1ccc2c(c1)OCO2)NC(=O)c1ccccc1	x	0	-6	-7	-16	4	x
CCn1cc(CN(C)S(=O)(=O)c2cccc([N+](=O)[O-])c2)cn1	1	7.2*	2	4	0	1	-1
COc1ccc(N2C(=O)N3[C@@H]4c5ccccc5OC[C@@H]4[C@@H](c4ccccc4)[C@@]3(C)C2=O)cc1	-1	-3	-14	-7	-5	1	x
CC(C)c1nc2sc3c(SCC(N)=O)ncnc3c2c2c1CCC2	1	5.1*	-1	9	-5	0	5
Cc1cc(NS(=O)(=O)c2ccc(NC(=S)NC(=O)c3ccc(C(C)(C)C)cc3)cc2)no1	4	-2	4	-7	-2	-1	x
c1cc(-c2nnc3sc(C4CCCCC4)nn23)ccn1	-15	9.0*	0	10	-4	0	3
COC(=O)c1ccc(OC)c(OC2CCCC2)c1	-1	6.6*	-5	0	-3	-1	3
O=C(O)COc1ccccc1/C=N/NC(=O)CSc1nnc(SCc2ccccc2)s1	6	-3	4	2	-2	1	x
Nc1cccc(-c2nc3ccc(N)cc3s2)c1	1	-5	2	8	1	2	x
COc1ccc2cc(OCC(=O)NNC(=O)Nc3ccc(C(C)=O)cc3)ccc2c1	4	2	0	9	-4	0	x
C#CCC1c2ccccc2CCN1CC=C (stereo not drawn)	x	x	x	x	x	-1	x
O=C(COc1ccccc1Cl)Nc1ccc(S(=O)(=O)Nc2ccccn2)cc1	1	0.0*	0	0	-2	1	1
Oc1ccccc1-c1nc(N2CCCC2)c2ccccc2n1	-2	7.0*	-4	-3	-7	-1	6
CCOc1cc(/C=N/n2c(C)nnc2C)ccc1O	5	-2	4	-18	-6	2	x
C1=C[C@H]2CC[C@@H]1N(c1ccccc1)O2	5	x	-3	8	2	-1	x
Cc1ccc(NS(=O)(=O)c2c(C(=O)N3CCCCCC3)c(C)n(C)c2C)c(Cl)c1	-3	8	-1	-9	0	-1	x
CC1(C)CNC(=O)CC(C)(C)N1O	-1	6.6*	-2	5	-3	1	-4
C=CCN=C1NC(c2ccc(Cl)cc2)C(C(=O)OC)=C(C)N1Cc1ccccc1C(F)(F)F (stereo not drawn)	x	x	x	x	x	-1	x
SMILES	MT1-MMP act inh	MIN6 prolif-1	DAGLB inh	SKN-1 inh	bovine MsrA act	MsrA inhibitor	MIN6 prolif-2
COc1ccc([N+](=O)[O-])cc1NC(=O)c1ccc(N2C(=O)CCC2=O)cc1	0	7.8*	-4	-4	-5	0	0
Cc1cccc(N2CCN(S(=O)(=O)c3ccc4c(c3)NC(=O)CO4)CC2)c1C	0	-1	2	10	0	1	x
COC(=O)CSc1nnc(-c2ccco2)n1-c1ccc(C)cc1	2	7.4*	-1	0	-9	0	2
NN1C(=O)c2cccc3c(C(=O)O)ccc(c23)C1=O	-1	-2	1	0	-5	2	x
C[C@@H]1CN([C@H](C)CO)C(=O)c2ccccc2-c2ccccc2CO[C@@H]1CN(C)C(=O)Nc1ccccc1	x	x	x	x	x	0	x
Cc1ccc(-c2nn3c(C)nnc3s2)cc1NC(=O)COc1ccc(Cl)cc1	0	10.0*	1	-2	1	0	-2
Cc1cc(C)c(S(=O)(=O)c2ccccc2)c(Cl)n1	5	4.9*	0	6	-3	-1	-1
CCC(=O)NCCc1c[nH]c2ccccc12	-2	-1	1	-5	-5	1	x
COc1ccc(CC(=O)NCCS(=O)(=O)N2CCN(c3ccccc3)CC2)cc1	-2	11*	-5	4	-1	-1	0
C=CCN1C=C(C(=O)OCC)C(=O)CC1	x	x	x	x	x	0	x
NS(=O)(=O)c1ccc(CNC(=O)c2cc(=O)[nH]c3ccccc23)cc1	-2	6.5*	2	-8	-1	1	0
N#CCc1ccc(Oc2ncccn2)cc1	-4	8.4*	1	28	-3	-2	0
Cc1ccccc1Nc1nc(N)nc(COC(=O)[C@@H](NC(=O)c2c(F)cccc2F)C(C)C)n1	-4	0	1	9	1	0	x
O=C(NCCCn1ccnc1)/C(=C\c1cccs1)NC(=O)c1ccccc1	0	6.7*	-1	13	-6	1	2
O=[N+]([O-])c1ccc2c(c1N1CCCCC1)=NC1(CCCCC1)[N+]=2[O-]	0	-4	2	5	-5	2	x
COc1cc(-c2noc(C)c2C#CC2(O)CCCCC2)cc(OC)c1OC	5	12*	-7	1	-1	0	-6
COC(=O)Nc1nnc(COc2cccc(C)c2)s1	0	-1	1	-2	-2	1	x
Cc1ccc(S(=O)(=O)NC2=NCN(CCOC(=O)c3ccc([N+](=O)[O-])cc3)CN2)cc1	4	8.4*	0	-4	-12	0	0
COc1ccc(Cn2c(C3CC3)nc3ccc(NC(=O)c4ccco4)cc3c2=O)cc1	5	5.5*	2	26	-1	1	-5
OC(c1ccccc1)(c1ccccc1)C1CCN(CCCOc2ccc(-c3ccncc3)cc2)CC1	x	x	x	x	x	1	x
c1csc(Cc2nn3c(-c4ccncc4)nnc3s2)c1	-2	7.3*	0	0	-2	1	4
O=[N+]([O-])c1ccc(Oc2ncccn2)cc1	-3	-1	x	-7	-1	1	x
S=C(c1ccc(N2CCCC2)c(Br)c1)N1CCCCC1	-2	-2	-6	-3	-11	0	x
COc1ccc(NC(=O)C2CC2)cc1OC1CCCC1	0	2	2	22	0	x	x
